According to ChEMBL document CHEMBL5247575 (J Med Chem, 2018):
pKi: −log10 of the molar value.

What was measured:
Klebsiella pneumoniae [1] = assay: Synergistic antibacterial activity against Klebsiella pneumoniae jefferson 1775 producing OXA-48 assessed as cefepime MIC at 4 ug/ml by broth microdilution method; format: functional; conditions: dose 4 µg/ml
Escherichia coli [2] = assay: Antibacterial activity against Escherichia coli DH10B transfected with pBC SK (-) PDC-3 by broth microdilution method; format: functional
Bacteria = assay: Inhibition of bacteria ADC-7 assessed as second order rate constant K2/K using nitrocefin as substrate
Acinetobacter baumannii [3] = assay: Synergistic antibacterial activity against ADC deleted Acinetobacter baumannii transfected with pWH1266 OXA-23 assessed as cefepime MIC at 4 ug/ml by broth microdilution method; format: functional; conditions: dose 4 µg/ml
Pseudomonas aeruginosa [4] = assay: Antibacterial activity against Pseudomonas aeruginosa 839 by broth microdilution method; format: functional
Acinetobacter baumannii [5] = assay: Synergistic antibacterial activity against Acinetobacter baumannii PR440 producing OXA-23/24/40 assessed as cefepime MIC at 4 ug/ml by broth microdilution method; format: functional; conditions: dose 4 µg/ml
Klebsiella pneumoniae [6] = assay: Synergistic antibacterial activity against Klebsiella pneumoniae CAV 1636 producing OXA-181 assessed as meropenem MIC at 4 ug/ml by broth microdilution method; format: functional; conditions: dose 4 µg/ml
Escherichia coli [7] = assay: Synergistic antibacterial activity against Escherichia coli DH10B assessed as meropenem MIC at 4 ug/ml by broth microdilution method; format: functional; conditions: dose 4 µg/ml
Klebsiella pneumoniae [8] = assay: Synergistic antibacterial activity against Klebsiella pneumoniae CAV 1636 producing OXA-181 assessed as cefepime MIC at 4 ug/ml by broth microdilution method; format: functional; conditions: dose 4 µg/ml
Pseudomonas aeruginosa [9] = assay: Synergistic antibacterial activity against Pseudomonas aeruginosa 795 assessed as meropenem MIC at 4 ug/ml by broth microdilution method; format: functional; conditions: dose 4 µg/ml
Acinetobacter baumannii [10] = assay: Synergistic antibacterial activity against ADC deleted Acinetobacter baumannii assessed as cefepime MIC at 4 ug/ml by broth microdilution method; format: functional; conditions: dose 4 µg/ml
Klebsiella pneumoniae [11] = assay: Synergistic antibacterial activity against Klebsiella pneumoniae 901/1860 producing KPC-3 assessed as meropenem MIC at 4 ug/ml by broth microdilution method; format: functional; conditions: dose 4 µg/ml
Pseudomonas aeruginosa [12] = assay: Synergistic antibacterial activity against Pseudomonas aeruginosa CL232 assessed as cefepime MIC at 4 ug/ml by broth microdilution method; format: functional; conditions: dose 4 µg/ml
Escherichia coli [13] = assay: Synergistic antibacterial activity against Escherichia coli DH10B transfected with pBC SK (-) KPC-2 assessed as cefepime MIC at 4 ug/ml by broth microdilution method; format: functional; conditions: dose 4 µg/ml
Acinetobacter baumannii [14] = assay: Synergistic antibacterial activity against Acinetobacter baumannii PR448 producing OXA-23 assessed as meropenem MIC at 4 ug/ml by broth microdilution method; format: functional; conditions: dose 4 µg/ml
Escherichia coli [15] = assay: Synergistic antibacterial activity against Escherichia coli DH10B transfected with pBC SK (-) KPC-2 assessed as meropenem MIC at 4 ug/ml by broth microdilution method; format: functional; conditions: dose 4 µg/ml
Pseudomonas aeruginosa [16] = assay: Synergistic antibacterial activity against Pseudomonas aeruginosa 839 assessed as cefepime MIC at 4 ug/ml by broth microdilution method; format: functional; conditions: dose 4 µg/ml
Klebsiella pneumoniae [17] = assay: Synergistic antibacterial activity against Klebsiella pneumoniae 660/1568 producing KPC-3 assessed as cefepime MIC at 4 ug/ml by broth microdilution method; format: functional; conditions: dose 4 µg/ml
Outline: (§1)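 Broth microdilution per CLSI guidelines, using custom frozen panels. […] Each partner drug was also tested alone. MICs were run in triplicate and the modal value is reported.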

Klebsiella pneumoniae [18] = assay: Synergistic antibacterial activity against Klebsiella pneumoniae NY BS producing OXA-232 assessed as meropenem MIC at 4 ug/ml by broth microdilution method; format: functional; conditions: dose 4 µg/ml
Klebsiella pneumoniae [19] = assay: Synergistic antibacterial activity against Klebsiella pneumoniae 972/1910 producing KPC-3 assessed as cefepime MIC at 4 ug/ml by broth microdilution method; format: functional; conditions: dose 4 µg/ml
Klebsiella pneumoniae [20] = assay: Synergistic antibacterial activity against Klebsiella pneumoniae 1315/2198 producing KPC-3 assessed as meropenem MIC at 4 ug/ml by broth microdilution method; format: functional; conditions: dose 4 µg/ml; outline: as §1
Klebsiella pneumoniae [21] = assay: Synergistic antibacterial activity against Klebsiella pneumoniae jefferson 1775 producing OXA-48 assessed as meropenem MIC at 4 ug/ml by broth microdilution method; format: functional; conditions: dose 4 µg/ml
Klebsiella pneumoniae [22] = assay: Synergistic antibacterial activity against Klebsiella pneumoniae NY BS producing OXA-232 assessed as cefepime MIC at 4 ug/ml by broth microdilution method; format: functional; conditions: dose 4 µg/ml
Acinetobacter baumannii [23] = assay: Synergistic antibacterial activity against Acinetobacter baumannii PR474 producing OXA-23/24/40 assessed as cefepime MIC at 8 ug/ml by broth microdilution method; format: functional; conditions: dose 8 µg/ml
Klebsiella pneumoniae [24] = assay: Synergistic antibacterial activity against Klebsiella pneumoniae 1354/2241 producing KPC-3 assessed as cefepime MIC at 8 ug/ml by broth microdilution method; format: functional; conditions: dose 8 µg/ml; outline: as §1
Klebsiella pneumoniae [25] = assay: Synergistic antibacterial activity against Klebsiella pneumoniae 1084/1957 producing KPC-3 assessed as meropenem MIC at 8 ug/ml by broth microdilution method; format: functional; conditions: dose 8 µg/ml; outline: as §1
Pseudomonas aeruginosa [26] = assay: Synergistic antibacterial activity against Pseudomonas aeruginosa CL232 assessed as meropenem MIC at 8 ug/ml by broth microdilution method; format: functional; conditions: dose 8 µg/ml
Acinetobacter baumannii [27] = assay: Synergistic antibacterial activity against Acinetobacter baumannii PR420 producing OXA-23/24/40 assessed as meropenem MIC at 8 ug/ml by broth microdilution method; format: functional; conditions: dose 8 µg/ml
Klebsiella pneumoniae [28] = assay: Synergistic antibacterial activity against Klebsiella pneumoniae 1108/1989 producing KPC-3 assessed as cefepime MIC at 8 ug/ml by broth microdilution method; format: functional; conditions: dose 8 µg/ml; outline: as §1
Pseudomonas aeruginosa [29] = assay: Synergistic antibacterial activity against Pseudomonas aeruginosa CL232 assessed as cefepime MIC at 8 ug/ml by broth microdilution method; format: functional; conditions: dose 8 µg/ml
Klebsiella pneumoniae [30] = assay: Synergistic antibacterial activity against Klebsiella pneumoniae 440/1360 producing KPC-2 assessed as meropenem MIC at 8 ug/ml by broth microdilution method; format: functional; conditions: dose 8 µg/ml; outline: as §1
Acinetobacter baumannii [31] = assay: Synergistic antibacterial activity against Acinetobacter baumannii PR448 producing OXA-23 assessed as meropenem MIC at 8 ug/ml by broth microdilution method; format: functional; conditions: dose 8 µg/ml
Klebsiella pneumoniae [32] = assay: Synergistic antibacterial activity against Klebsiella pneumoniae 729/1679 producing KPC-3 assessed as cefepime MIC at 8 ug/ml by broth microdilution method; format: functional; conditions: dose 8 µg/ml; outline: as §1
Escherichia coli [33] = assay: Synergistic antibacterial activity against Escherichia coli DH10B transfected with pBC SK (-) PDC-3 assessed as meropenem MIC at 8 ug/ml by broth microdilution method; format: functional; conditions: dose 8 µg/ml; outline: as §1
Klebsiella pneumoniae [34] = assay: Synergistic antibacterial activity against Klebsiella pneumoniae 972/1910 producing KPC-3 assessed as meropenem MIC at 8 ug/ml by broth microdilution method; format: functional; conditions: dose 8 µg/ml
Acinetobacter baumannii [35] = assay: Synergistic antibacterial activity against Acinetobacter baumannii PR448 producing OXA-23 assessed as cefepime MIC at 8 ug/ml by broth microdilution method; format: functional; conditions: dose 8 µg/ml
Outline: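 Broth microdilution per CLSI guidelines in frozen panels. Test compound held at fixed 8 mg/L while the partner β-lactam concentration was increased. Run in triplicate; modal MIC reported.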

Acinetobacter baumannii [36] = assay: Synergistic antibacterial activity against ADC deleted Acinetobacter baumannii transfected with pWH1266 producing OXA-24/40 assessed as meropenem MIC at 8 ug/ml by broth microdilution method; format: functional; conditions: dose 8 µg/ml
Klebsiella pneumoniae [37] = assay: Synergistic antibacterial activity against Klebsiella pneumoniae 776/1742 producing KPC-2 assessed as cefepime MIC at 8 ug/ml by broth microdilution method; format: functional; conditions: dose 8 µg/ml
[38] = Inhibition of bacteria ADC-7 assessed as apparent inhibition constant using nitrocefin as substrate

SMILES	MIC (Klebsiella pneumoniae [1]) [µg/mL]	MIC (Escherichia coli [2]) [µg/mL]	K (Bacteria)	MIC (Pseudomonas aeruginosa [4]) [µg/mL]	MIC (Acinetobacter baumannii [5]) [µg/mL]	MIC (Klebsiella pneumoniae [6]) [µg/mL]	MIC (Escherichia coli [7]) [µg/mL]	MIC (Klebsiella pneumoniae [8]) [µg/mL]	MIC (Pseudomonas aeruginosa [9]) [µg/mL]	MIC (Acinetobacter baumannii [10]) [µg/mL]	MIC (Klebsiella pneumoniae [11]) [µg/mL]	MIC (Pseudomonas aeruginosa [12]) [µg/mL]	MIC (Escherichia coli [13]) [µg/mL]	MIC (Acinetobacter baumannii [14]) [µg/mL]	MIC (Escherichia coli [15]) [µg/mL]	MIC (Pseudomonas aeruginosa [16]) [µg/mL]	MIC (Klebsiella pneumoniae [17]) [µg/mL]	MIC (Klebsiella pneumoniae [18]) [µg/mL]	MIC (Klebsiella pneumoniae [19]) [µg/mL]	MIC (Klebsiella pneumoniae [20]) [µg/mL]	further results
O.O=C(NC1CCNCC1)[C@@H]1CC[C@@H]2CN1C(=O)N2OS(=O)(=O)O [RELEBACTAM]	0.25	> 16	7.8 10^3/M/s	> 16	> 16	16	≤ 0.12	4	8	0.25	≤ 0.12	16	≤ 0.12	> 16	≤ 0.12	4	0.25	> 16	0.25	≤ 0.12	MIC (Acinetobacter baumannii [3]): > 16 µg/mL; MIC (Klebsiella pneumoniae [21]): 2 µg/mL; MIC (Klebsiella pneumoniae [22]): 2 µg/mL
N#C[C@@H]1CC[C@@H]2CN1C(=O)N2OS(=O)(=O)[O-].[Na+]	≤ 0.12	> 16	1.9 10^4/M/s	> 16	16	≤ 0.12	≤ 0.12	0.5	16	0.5	≤ 0.12	> 16	≤ 0.12	2	≤ 0.12	8	0.25	0.25	0.25	≤ 0.12	MIC (Acinetobacter baumannii [23]): 8 µg/mL; MIC (Klebsiella pneumoniae [24]): ≤ 0.12 µg/mL; MIC (Acinetobacter baumannii [3]): 2 µg/mL; MIC (Klebsiella pneumoniae [25]): ≤ 0.12 µg/mL; MIC (Pseudomonas aeruginosa [26]): > 16 µg/mL; MIC (Acinetobacter baumannii [27]): 8 µg/mL; MIC (Klebsiella pneumoniae [28]): ≤ 0.12 µg/mL; MIC (Pseudomonas aeruginosa [29]): > 16 µg/mL; MIC (Klebsiella pneumoniae [30]): ≤ 0.12 µg/mL; MIC (Acinetobacter baumannii [31]): 1 µg/mL; MIC (Klebsiella pneumoniae [32]): 0.25 µg/mL; MIC (Escherichia coli [33]): ≤ 0.12 µg/mL; MIC (Klebsiella pneumoniae [34]): ≤ 0.12 µg/mL; MIC (Acinetobacter baumannii [35]): 4 µg/mL; MIC (Acinetobacter baumannii [36]): > 16 µg/mL; MIC (Klebsiella pneumoniae [37]): 1 µg/mL; MIC (Klebsiella pneumoniae [21]): ≤ 0.12 µg/mL; MIC (Klebsiella pneumoniae [22]): 0.5 µg/mL
NC(=O)[C@@H]1CC[C@@H]2CN1C(=O)N2OS(=O)(=O)[O-].[Na+] [AVIBACTAM SODIUM]	≤ 0.12	> 16	3.9 10^3/M/s	> 16	16	1	≤ 0.12	0.5	16	0.5	≤ 0.12	> 16	≤ 0.12	> 16	≤ 0.12	4	≤ 0.12	0.5	≤ 0.12	≤ 0.12	pKi [38]: 4.72; MIC (Klebsiella pneumoniae [21]): ≤ 0.12 µg/mL; MIC (Klebsiella pneumoniae [22]): 0.5 µg/mL
